Type in all cases: nucleic-acid assay
The test system of assay [1] is Nucleic Acid. The experiment in a line: Binding affinity to 5'-GCTAAAAAGAAAGAGAGATCG-3'/5'- CGATCTCTCTTTCTTTTTAGC-3' double stranded DNA assessed as melting temperature at 1.9 uM in sodium cacodylate buffer at pH 6.8 by UV spectrophotometric analysis. The essentials:
(§1)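 Each oligonucleotide at 1.9 µM final. Absorbance at 260 nm recorded from 5 °C to 85 °C at 0.5 °C/min; Tm taken from the melting profile.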

Assay [2] concerns Nucleic Acid. The assay can be described thus: Binding affinity to 5'-GCTAAAAAGATAGAGAGATCG-3'/5'- CGATCTCTCTATCTTTTTAGC-3' double stranded DNA assessed as melting temperature at 1.5 uM in sodium phosphate buffer at pH 7 by UV spectrophotometric analysis. The essentials: (§2)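 UV melting of triplexes between each modified TFO and the 21-bp duplex target, in 7 mM sodium phosphate buffer (pH 7.0), 140 mM KCl and 10 mM MgCl₂. Each oligonucleotide at 1.5 µM final. Absorbance followed at 260 nm from 5 °C to 85 °C, scanned at 0.5 °C/min, to give Tm.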

The test system of assay [3] is Nucleic Acid. The experiment in a line: Binding affinity to 5'-GCTAAAAAGATAGAGAGATCG-3'/5'- CGATCTCTCTATCTTTTTAGC-3' double stranded DNA assessed as melting temperature at 1.9 uM in sodium cacodylate buffer at pH 6.8 by UV spectrophotometric analysis. The essentials:
as §1

The subject of assay [4] is Nucleic Acid. The experiment in a line: Binding affinity to 5'-GCTAAAAAGACAGAGAGATCG-3'/5'- CGATCTCTCTGTCTTTTTAGC-3' double stranded DNA assessed as melting temperature at 1.9 uM in sodium cacodylate buffer at pH 6.8 by UV spectrophotometric analysis. In short, it runs like this: as §1
Assay [5] concerns Nucleic Acid. The assay can be described thus: Binding affinity to 5'-GCTAAAAAGAGAGAGAGATCG-3'/5'- CGATCTCTCTCTCTTTTTAGC-3' double stranded DNA assessed as melting temperature at 1.9 uM in sodium cacodylate buffer at pH 6.8 by UV spectrophotometric analysis. The essentials:
as §1

The test system of assay [6] is Nucleic Acid. The experiment in a line: Binding affinity to 5'-GCTAAAAAGACAGAGAGATCG-3'/5'- CGATCTCTCTGTCTTTTTAGC-3' double stranded DNA assessed as change in melting temperature at 1.5 uM in sodium phosphate buffer at pH 7 by UV spectrophotometric analysis.
Assay [7] has as its system Nucleic Acid. The assay can be described thus: Binding affinity to 5'-GCTAAAAAGAGAGAGAGATCG-3'/5'- CGATCTCTCTCTCTTTTTAGC-3' double stranded DNA assessed as melting temperature at 1.5 uM in sodium phosphate buffer at pH 7 by UV spectrophotometric analysis. The essentials: as §2
Assay [8] concerns Nucleic Acid. The assay can be described thus: Binding affinity to 5'-GCTAAAAAGAAAGAGAGATCG-3'/5'- CGATCTCTCTTTCTTTTTAGC-3' double stranded DNA assessed as melting temperature at 1.5 uM in sodium phosphate buffer at pH 7 by UV spectrophotometric analysis. The essentials:
as §2

Assay [9] concerns Nucleic Acid. The assay can be described thus: Binding affinity to5'-GCTAAAAAGACAGAGAGATCG-3'/5'- CGATCTCTCTGTCTTTTTAGC-3' double stranded DNA assessed as melting temperature at 1.5 uM in sodium phosphate buffer at pH 7 by UV spectrophotometric analysis. In short, it runs like this:
as §2

The values below come from ChEMBL document CHEMBL1949561, “Synthesis and triplex-forming ability of oligonucleotides bearing 1-substituted 1H-1,2,3-triazole nucleobases” (Bioorg Med Chem, 2011).

As to `Cc1cn([C@H]2C[C@H](OP(=O)(O)OC[C@H]3O[C@@H](n4cc(C)c(=O)[nH]c4=O)C[C@@H]3OP(=O)(O)OC[C@H]3O[C@@H](n4cc(C)c(N)nc4=O)C[C@@H]3OP(=O)(O)OC[C@H]3O[C@@H](n4cc(C)c(=O)[nH]c4=O)C[C@@H]3OP(=O)(O)OC[C@H]3O[C@@H](n4cc(C)c(N)nc4=O)C[C@@H]3OP(=O)(O)OC[C@H]3O[C@@H](n4cc(C)c(=O)[nH]c4=O)C[C@@H]3OP(=O)(O)OC[C@H]3O[C@@H](c4cn(-c5ccccc5)nn4)C[C@@H]3OP(=O)(O)OC[C@H]3O[C@@H](n4cc(C)c(=O)[nH]c4=O)C[C@@H]3OP(=O)(O)OC[C@H]3O[C@@H](n4cc(C)c(N)nc4=O)C[C@@H]3OP(=O)(O)OC[C@H]3O[C@@H](n4cc(C)c(=O)[nH]c4=O)C[C@@H]3OP(=O)(O)OC[C@H]3O[C@@H](n4cc(C)c(=O)[nH]c4=O)C[C@@H]3OP(=O)(O)OC[C@H]3O[C@@H](n4cc(C)c(=O)[nH]c4=O)C[C@@H]3OP(=O)(O)OC[C@H]3O[C@@H](n4cc(C)c(=O)[nH]c4=O)C[C@@H]3OP(=O)(O)OC[C@H]3O[C@@H](n4cc(C)c(=O)[nH]c4=O)C[C@@H]3O)[C@@H](COP(=O)(O)O[C@H]3C[C@H](n4cc(C)c(=O)[nH]c4=O)O[C@@H]3CO)O2)c(=O)nc1N`, the Tm in the assay with Nucleic Acid [1] was 19 °C; in the assay on Nucleic Acid [2], 17 °C; with Nucleic Acid [3], 23 °C; with Nucleic Acid [4], 29 °C; in the assay with Nucleic Acid [5], 17 °C; in the assay with Nucleic Acid [7] it was < 10 °C. Also, the Tm in the assay on Nucleic Acid [8] was < 10 °C; in the assay with Nucleic Acid [9] it was 25 °C. Moreover, in the assay on Nucleic Acid [6], the ΔTm worked out at 8 °C.
With `Cc1cn([C@H]2C[C@H](OP(=O)(O)OC[C@H]3O[C@@H](n4cc(C)c(=O)[nH]c4=O)C[C@@H]3OP(=O)(O)OC[C@H]3O[C@@H](n4cc(C)c(N)nc4=O)C[C@@H]3OP(=O)(O)OC[C@H]3O[C@@H](n4cc(C)c(=O)[nH]c4=O)C[C@@H]3OP(=O)(O)OC[C@H]3O[C@@H](n4cc(C)c(N)nc4=O)C[C@@H]3OP(=O)(O)OC[C@H]3O[C@@H](n4cc(C)c(=O)[nH]c4=O)C[C@@H]3OP(=O)(O)OC[C@H]3O[C@@H](c4cn(-c5ccc(NC(N)=O)cc5)nn4)C[C@@H]3OP(=O)(O)OC[C@H]3O[C@@H](n4cc(C)c(=O)[nH]c4=O)C[C@@H]3OP(=O)(O)OC[C@H]3O[C@@H](n4cc(C)c(N)nc4=O)C[C@@H]3OP(=O)(O)OC[C@H]3O[C@@H](n4cc(C)c(=O)[nH]c4=O)C[C@@H]3OP(=O)(O)OC[C@H]3O[C@@H](n4cc(C)c(=O)[nH]c4=O)C[C@@H]3OP(=O)(O)OC[C@H]3O[C@@H](n4cc(C)c(=O)[nH]c4=O)C[C@@H]3OP(=O)(O)OC[C@H]3O[C@@H](n4cc(C)c(=O)[nH]c4=O)C[C@@H]3OP(=O)(O)OC[C@H]3O[C@@H](n4cc(C)c(=O)[nH]c4=O)C[C@@H]3O)[C@@H](COP(=O)(O)O[C@H]3C[C@H](n4cc(C)c(=O)[nH]c4=O)O[C@@H]3CO)O2)c(=O)nc1N`, the Tm came out at 18 °C in the assay with Nucleic Acid [1]; 13 °C in the assay on Nucleic Acid [2]; 18 °C in the assay on Nucleic Acid [3]; 29 °C in the assay on Nucleic Acid [4]; 17 °C with Nucleic Acid [5]; 13 °C with Nucleic Acid [7]. The Tm was determined as 12 °C in the assay with Nucleic Acid [8] and 24 °C in the assay with Nucleic Acid [9]. Further, the ΔTm with Nucleic Acid [6] worked out at 11 °C.

The ΔTm is the change in melting temperature against a reference sample.
